# Measured values gathered from unrelated publications.
# Lines come from different studies, so protocols differ.
# CYP2B6: Cytochrome P450 2B6 (CYP2B6, Homo sapiens, UniProt P20813)
Structure (SMILES),tested on,assay,system,conditions,endpoint,result
OCc1ccc(-c2nn(Cc3ccccc3)c3ccccc23)o1,CYP2B6,"enzyme activity, inhibitor","human, liver microsomes",,IC50,5.1 µM
CSc1ccccc1C(=O)NCCn1cc(C(=O)NCc2cccc(C)n2)c(=O)c2cc3c(cc21)OCO3,CYP2B6,"enzyme activity, inhibitor","human, liver microsomes","20 min, without NADPH, with preincubation",IC50,> 100 µM
CNS(=O)(=O)c1ccc(Nc2ncc(C(F)(F)F)c(N3CCC(C)(O)CC3)n2)c(C)c1,,,"rat, plasma","intravenous, 2 mg/kg",clearance,52 mL/min/kg
c1ccc(COc2ccc(Nc3ccc4ncc(OCC5CCNCC5)nc4c3)cc2)cc1,HeLa,"cell growth or viability, XTT",,7 days,EC50,> 30 µM
CC(C)n1ncc2c(C(=O)NCC3(C)CNC3)cc(C3CC3)nc21,HeLa,"cell growth or viability, neutral red",,0.11 µM,viability,99.9%
CC(C)[C@@H]1NC(=O)[C@@H](CCCCN)NC(=O)[C@H]([C@@H](C)O)NC(=O)[C@@H](CCCN)NC(=O)[C@H](Cc2ccccc2)NC(=O)[C@@H](Cc2ccccc2)NC1=O,,haemolysis,human,100 µM,haemolysis,< 10%
Cc1cc(S(=O)(=O)N[C@H]2CC[C@H](CN3CCN(c4ccc(C5CCC(=O)NC5=O)c(Cl)c4)CC3)CC2)ccc1Nc1ncc(C(F)(F)F)c(N2CCC[C@](C)(O)C2)n1 (some centres unmarked),,,"rat, plasma","intravenous, 2 mg/kg",clearance,15 mL/min/kg
CSc1ccccc1C(=O)NCCn1cc(C(=O)NCc2cccc(C)n2)c(=O)c2cc3c(cc21)OC(F)(F)O3,CYP2B6,"enzyme activity, inhibitor","human, liver microsomes","20 min, without NADPH, with preincubation",IC50,> 100 µM
c1ccc(Oc2ccc(Nc3ccc4ncc(OCC5CCNCC5)nc4c3)cc2)cc1,HeLa,"cell growth or viability, XTT",,7 days,EC50,20.9 µM
CC(C)[C@@H]1NC(=O)[C@@H](CCCNC(=N)N)NC(=O)[C@H](C)NC(=O)[C@@H](CCCN)NC(=O)[C@H](Cc2ccccc2)NC(=O)[C@@H](Cc2ccccc2)NC1=O,,haemolysis,human,100 µM,haemolysis,< 10%
Cc1cc(S(=O)(=O)NC2CC(N3CCN(CC4CCN(c5ccc(NC6CCC(=O)NC6=O)cc5C)CC4)CC3)C2)ccc1Nc1ncc(C(F)(F)F)c(N2CCC[C@](C)(O)C2)n1 (some centres unmarked),,,"rat, plasma","intravenous, 2 mg/kg",clearance,26 mL/min/kg
CCCCCCCCCCCCCCCCCC(=O)O,HeLa,"cell growth or viability, MTT",,48 h,CC50,90.6 µg/mL
Cc1cc(S(=O)(=O)N[C@]2(C)C[C@@H](N3CCN(CC4CCN(c5ccc6c(c5F)n(C)c(=O)n6C5CCC(=O)NC5=O)CC4)CC3)C2)ccc1Nc1ncc(C(F)(F)F)c(N2CCC[C@](C)(O)C2)n1 (some centres unmarked),,,"rat, plasma","intravenous, 2 mg/kg",clearance,62 mL/min/kg
C[C@H]1Oc2cc(cnc2N)-c2c(nn(C)c2C#N)CN(C)C(=O)c2ccc(F)cc21,,,"male Sprague-Dawley rat, plasma","oral, 5 mg/kg, single dose",CL/F,50 mL/min/kg
